{"source": "ChEMBL document CHEMBL4138314", "about": "“Synthesis and Evaluation of N-Phenyl-3-sulfamoyl-benzamide Derivatives as Capsid Assembly Modulators Inhibiting Hepatitis B Virus (HBV)” (J Med Chem, 2018)", "key": {"[1]": {"test": "Kinetic solubility of the compound at pH 7.4 after 4 hrs by UPLC-UV analysis", "type": "physicochemical", "conditions": "buffer, read-out: Kinetic_solubility"}, "[2]": {"target": "5-hydroxytryptamine receptor 2B (Homo sapiens, UniProt P41595)", "sequence (P41595 whole entry)": "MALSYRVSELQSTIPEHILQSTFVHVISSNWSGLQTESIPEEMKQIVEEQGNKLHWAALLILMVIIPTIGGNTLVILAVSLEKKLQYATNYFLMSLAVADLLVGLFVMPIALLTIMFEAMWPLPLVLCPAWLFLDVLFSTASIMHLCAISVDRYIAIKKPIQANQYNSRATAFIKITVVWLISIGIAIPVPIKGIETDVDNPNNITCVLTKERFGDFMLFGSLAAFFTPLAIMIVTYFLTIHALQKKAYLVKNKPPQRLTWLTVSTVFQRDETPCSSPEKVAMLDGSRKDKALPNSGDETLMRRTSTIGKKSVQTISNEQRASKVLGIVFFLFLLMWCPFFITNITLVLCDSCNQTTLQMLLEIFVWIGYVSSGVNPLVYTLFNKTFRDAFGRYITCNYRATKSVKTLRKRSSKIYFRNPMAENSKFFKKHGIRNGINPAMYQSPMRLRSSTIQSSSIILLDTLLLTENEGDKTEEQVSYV", "test": "Antagonist activity at 5-HT2B (unknown origin) at 10 uM", "type": "functional", "outline": "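Receptor/ion channel/transporter panel of 80 targets screened at 10 µM, giving percent effect at 5-HT2B; follow-up 5-HT2B functional testing in agonist and antagonist modes, with antagonist IC50 determined.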"}, "[3]": {"test": "AUC (0 to 8 hrs) in humanized mouse at 50 mg/kg, sc measured on day 1 post dose by LC-MS/MS analysis", "type": "ADME, organism-based", "set-up": "dose 50 mg/kg, time < 8 hr, route subcutaneous", "conditions": "in vivo"}, "[4]": {"test": "Tmax in C57BL/6 mouse at 50 mg/kg, sc by LC-MS/MS analysis", "type": "ADME, organism-based", "conditions": "in vivo", "outline": "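C57BL/6 mice dosed subcutaneously at 50 mg/kg to bypass first-pass metabolism; plasma and liver levels sampled 24 h after dosing.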"}, "[5]": {"target": "Core antigen (Hepatitis B virus) (UniProt Q03732)", "sequence (Q03732 as listed by the source)": "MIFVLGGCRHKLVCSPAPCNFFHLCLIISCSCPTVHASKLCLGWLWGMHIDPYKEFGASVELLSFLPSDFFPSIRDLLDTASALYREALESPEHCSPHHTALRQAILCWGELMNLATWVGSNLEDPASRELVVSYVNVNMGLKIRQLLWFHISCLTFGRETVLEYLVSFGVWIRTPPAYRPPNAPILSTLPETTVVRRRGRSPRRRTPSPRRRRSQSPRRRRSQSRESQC", "test": "Induction of HBV Maleimidyl BoDIPY-FL-labeled capsid Cp*150 mutant aggregation incubated for 30 mins measured every 10 secs for 30 mins by fluorescence quenching assay"}, "[6]": {"test": "Plasma concentration in humanized mouse at 50 mg/kg, sc after 24 hrs by LC-MS/MS analysis", "type": "ADME, organism-based"}, "[7]": {"test": "Half life in humanized mouse at 200 mg/kg, sc for 8 days measured on day 8 post last dose by LC-MS/MS analysis", "type": "ADME, organism-based", "conditions": "in vivo"}, "[8]": {"test": "Tmax in C57BL/6 mouse at 50 mg/kg, po by LC-MS/MS analysis", "type": "ADME, organism-based", "conditions": "in vivo", "outline": "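Single-dose PK in C57BL/6 mice given compound intravenously and orally, with oral doses of 10 and 50 mg/kg. Plasma clearance, volume of distribution and oral bioavailability were derived from the plasma profiles.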"}, "hERG": {"target": "hERG (Homo sapiens, UniProt Q12809)", "sequence (Q12809 whole entry)": "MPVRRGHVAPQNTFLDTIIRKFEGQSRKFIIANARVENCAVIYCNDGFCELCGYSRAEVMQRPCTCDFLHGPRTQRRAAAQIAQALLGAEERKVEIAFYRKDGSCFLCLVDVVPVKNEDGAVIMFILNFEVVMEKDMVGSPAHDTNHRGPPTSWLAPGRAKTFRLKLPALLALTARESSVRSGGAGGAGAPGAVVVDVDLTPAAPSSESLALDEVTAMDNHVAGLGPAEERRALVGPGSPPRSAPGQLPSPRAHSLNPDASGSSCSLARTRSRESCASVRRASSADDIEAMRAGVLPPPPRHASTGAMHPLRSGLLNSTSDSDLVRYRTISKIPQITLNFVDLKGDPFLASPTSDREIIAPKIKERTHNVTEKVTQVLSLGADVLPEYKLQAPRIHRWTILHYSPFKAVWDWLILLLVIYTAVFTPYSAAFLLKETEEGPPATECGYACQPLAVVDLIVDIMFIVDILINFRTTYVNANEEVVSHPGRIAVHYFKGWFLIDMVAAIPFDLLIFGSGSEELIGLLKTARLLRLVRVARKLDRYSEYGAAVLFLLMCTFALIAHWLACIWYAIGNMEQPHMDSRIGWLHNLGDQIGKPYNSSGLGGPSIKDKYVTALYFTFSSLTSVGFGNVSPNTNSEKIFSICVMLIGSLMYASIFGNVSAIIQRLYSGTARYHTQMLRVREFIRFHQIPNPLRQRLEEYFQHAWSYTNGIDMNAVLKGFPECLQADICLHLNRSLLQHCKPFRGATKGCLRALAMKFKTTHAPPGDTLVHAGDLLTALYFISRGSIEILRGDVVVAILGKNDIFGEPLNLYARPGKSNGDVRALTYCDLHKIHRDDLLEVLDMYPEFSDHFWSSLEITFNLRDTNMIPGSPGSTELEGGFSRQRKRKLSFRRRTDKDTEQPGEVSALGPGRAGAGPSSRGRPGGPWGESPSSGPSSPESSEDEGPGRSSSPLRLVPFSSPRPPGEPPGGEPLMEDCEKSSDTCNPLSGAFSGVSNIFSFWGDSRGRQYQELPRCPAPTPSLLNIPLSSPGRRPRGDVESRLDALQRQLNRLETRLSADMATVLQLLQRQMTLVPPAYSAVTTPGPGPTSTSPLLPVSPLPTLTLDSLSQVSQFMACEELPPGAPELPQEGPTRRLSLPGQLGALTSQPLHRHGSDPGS", "test": "Inhibition of human ERG at 3 uM by automated patch clamp assay (reference value: 14%)"}, "HBV genotype D": {"system": "HBV genotype D", "test": "Antiviral activity against HBV genotype D infected in chimeric mouse with humanized liver assessed as reduction in HBsAg level at 200 mg/kg, sc qd for 28 days", "type": "functional, organism-based", "conditions": "hepatitis B virus genotype D", "outline": "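HBV genotype D-infected humanized-liver chimeric mice (≥70% human hepatocyte replacement) were dosed once daily for 28 days at 200 mg/kg s.c., with oral saline and oral entecavir 0.03 mg/kg as controls. Serum HBeAg and HBsAg were followed over the study.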"}}, "note": "Active and inactive are the calls of the source. No cut-off for these calls is given here."}
{"smiles": "Cc1cc(NC(=O)c2cccc(S(=O)(=O)N[C@H]3CCOC3)c2)ccc1F", "values": [{"measurement": "solubility kinetic at 4 h", "setting": "[1]", "result": 82, "unit": "µM"}, {"measurement": "inhibition", "setting": "[2]", "result": 71, "unit": "%"}, {"measurement": "AUC(0-t) at 8 h", "setting": "[3]", "result": 4750, "unit": "ng·h/mL"}, {"measurement": "Tmax", "setting": "[4]", "result": 1, "unit": "h"}, {"measurement": "Activity", "setting": "[5]", "result": "Active"}, {"measurement": "concentration at 24 h", "setting": "[6]", "result": 167, "unit": "ng/mL"}, {"measurement": "half-life", "setting": "[7]", "result": 12.1, "unit": "h"}, {"measurement": "Tmax", "setting": "[8]", "result": 0.7, "unit": "h"}, {"measurement": "inhibition at 3 µM", "setting": "hERG", "result": 31, "unit": "%"}, {"measurement": "Activity", "setting": "HBV genotype D", "result": "inactive"}]}
